Compound activity deposited in PubChem by several laboratories.
Sampled rows, rich in hits. Any-hit rate of the full collection: about 2.7%.
Lipid droplet = hepatic lipid droplet formation modulation; AML12 mouse hepatocytes, oleate lipid droplets, BODIPY imaging; inhibition, % at 6.5 µM; 0.4% of 240,000 active; AID 1656;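 active means lipid droplet intensity inhibited by at least 50%, with more than 500 cells counted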
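Technique: fluorescence imaging, 20x objective, two fields per well / Assay system: AML12 hepatocytes (mouse) / Measure: % inhibition of lipid droplet signal / Doses: 6.5 µM single-point dosing / Incubation: overnight exposure / Reagent: 100 µM oleic acid challenge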
MC4R antagonist = blocks human MC4R cAMP signaling | P32245 | inhibition, % at 6.5 µM | MC4R-expressing cells, MTII-stimulated cAMP, LANCE TR-FRET | 0.48% of 360,000 active;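 active means inhibition above its plate's cutoff, the mean of tested wells on that plate plus 3 SD, cut at about 29% in these data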
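system = U2OS cells with stable human MC4R expression | also added = Melanotan II challenge after compound preincubation | dosing = one concentration, 6.5 µM nominal | incubation = compound 30 min, challenge 1 h, detection 1 h | measured by = TR-FRET with Eu-cAMP and labeled anti-cAMP, 671 nm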
HTR2A ag = activates the mouse 5-HT2A serotonin receptor; activation, % at 7.6 µM; AID 624169; 0.66% of 360,000 active; CHO-K1 mHTR2A beta-arrestin complementation, luminescence; percent of 30 µM serotonin response;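 active means activation above a run cutoff, the mean activation of all tested compounds plus 3 SD, cut at about 14% in these data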
NTR1 agonist = agonists of human neurotensin receptor NTR1; P30989; NTR1-U2OS beta-arrestin-GFP spot imaging, agonist mode; activation, % at 20 µM; 0.17% of 330,000 active; AID 493036;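 active means activation at or above 40% of the spot to cytoplasm intensity ratio, with at least 20 cells analyzed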
Target sequence (P30989 whole entry, looked up): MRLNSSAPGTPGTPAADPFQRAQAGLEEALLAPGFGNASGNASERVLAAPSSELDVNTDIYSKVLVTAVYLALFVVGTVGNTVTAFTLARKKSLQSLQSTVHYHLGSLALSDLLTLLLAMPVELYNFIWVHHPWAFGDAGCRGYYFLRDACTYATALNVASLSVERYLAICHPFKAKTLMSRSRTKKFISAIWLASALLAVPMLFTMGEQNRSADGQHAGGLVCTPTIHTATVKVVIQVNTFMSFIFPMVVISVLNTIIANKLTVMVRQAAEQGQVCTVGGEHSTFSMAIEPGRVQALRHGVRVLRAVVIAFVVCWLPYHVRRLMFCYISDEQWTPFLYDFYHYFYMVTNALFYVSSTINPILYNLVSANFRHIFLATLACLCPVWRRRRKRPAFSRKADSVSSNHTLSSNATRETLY
PREPL inhibitor = inhibitors of human prolyl oligopeptidase-like enzyme PREPL; Q4J6C6; recombinant PREPL, fluorescence polarization activity-based probe; inhibition, % at 5.96 µM; 0.68% of 320,000 active; AID 2751; in the data active means inhibition above about 43%
MC4R barr agon = agonists of human melanocortin 4 receptor (MC4R) beta-arrestin. P32245. U2OS MC4R beta-arrestin complementation, luminescence; percent of melanotan II response, DMSO zero. activation, % at 8.9 µM. 0.98% of 360,000 active. AID 540308;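 active means activation above a per-plate cutoff, the mean activation of sample wells on that plate plus 3 SD, cut at about 8% in these data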
Large screens that a line does not name were inactive.

COC(=O)c1sccc1NC(=O)c1ccc(C)s1	none
CCOC(=O)CCc1c(C)c2ccc(OCc3ccc([N+](=O)[O-])cc3)cc2oc1=O	MC4R barr agon 13.1 (no result: Lipid droplet)
COc1cc(NC(=O)c2cc(-c3ccc4c(c3)OCO4)on2)cc(OC)c1OC	MC4R barr agon 8.8
CC(=O)Nc1cc(NC(C)=O)cc(C(=O)OCC(=O)Nc2ccc(S(=O)(=O)NC3=NCCCCC3)cc2)c1	none
CCCCCC(=O)N1C[C@H](O)[C@@H](n2cc(C3CC3)nn2)C[C@@H]1c1ccc(Cl)cc1	none (no result: Lipid droplet, NTR1 agonist, PREPL inhibitor)
N#CC(=Cc1cccs1)c1nc(-c2ccc(Cl)cc2)cs1	MC4R barr agon 9.2 (no result: Lipid droplet, NTR1 agonist, PREPL inhibitor)
O=C(NC(c1ccc(F)cc1)c1ccc2ccccc2n1)C1CCN(CCOc2ccc(F)cc2)CC1 (configuration not stated)	none (no result: Lipid droplet, NTR1 agonist, PREPL inhibitor)
CCc1ccc(S(=O)(=O)/N=C2/C=C(Sc3ncn[nH]3)C(=O)c3ccccc32)cc1	MC4R antagonist 60.0 (no result: NTR1 agonist)
COc1ccc(Cl)cc1NC(=O)CN(C)C(=O)c1sccc1-c1ccccc1	none (no result: Lipid droplet)
O=C(Nc1ccc(N=Nc2ccccc2)cc1)c1ccccc1Cl	MC4R barr agon 9.5
COc1ccc(C=O)cc1COc1ccc(Cl)cc1[N+](=O)[O-]	MC4R barr agon 9.9 (no result: Lipid droplet)
CCOc1ccc(C(=O)Cc2cc(OC)c(OC)cc2[N+](=O)[O-])cc1	MC4R barr agon 12.1 (no result: Lipid droplet)
CCOc1ccc(C(=O)NC(=S)Nc2ccc(N3CCCCC3)cc2)cc1[N+](=O)[O-]	MC4R barr agon 47.2
Cc1ccc(S(=O)(=O)N2CCN(C(=O)COC(=O)c3ccccc3Cl)CC2)c(C)c1	HTR2A ag 17 (no result: Lipid droplet)
CC(=NC1CCCC1)c1c(C)[nH]n(-c2nc3ccccc3s2)c1=O	none (no result: Lipid droplet)
COc1cc(/C=C(/C#N)c2nc3ccccc3[nH]2)ccc1OC(=O)c1ccco1	PREPL inhibitor 83
COc1cc(/C=N/NC(N)=S)cc(Br)c1OCc1ccccc1F	MC4R barr agon 10.5
COc1ccc(-c2cc(-c3ccccc3O)[nH]n2)cc1OC	none (no result: Lipid droplet)
Cc1ccc(-c2nnn(CC(=O)NC(=O)NC3CCCCC3)n2)cc1	none (no result: Lipid droplet, PREPL inhibitor)
CC(C)(C)c1ccc(OCc2ccc(C(=O)N/N=C/c3ccc([N+](=O)[O-])cc3)o2)cc1	MC4R barr agon 9.1 (no result: Lipid droplet)
CCCCCN(C(=O)CCC(=O)OCC(=O)N1C(C)CCCC1C)c1c(N)n(CCCC)c(=O)[nH]c1=O (configuration not stated)	none
COc1ccc(OC)c(NC(=O)c2cc3n(n2)C(C(F)(F)F)CC(c2ccc4c(c2)OCO4)N3)c1 (configuration not stated)	none
COc1cc2c(cc1OC)C(c1ccc(O)cc1)NCC2 (configuration not stated)	none
COC(=O)c1ccc(OC(=O)CCN2C(=O)C3CCCCC3C2=O)cc1 (configuration not stated)	PREPL inhibitor 44
COc1cc2c(cc1OC)C(C1C(=O)CC(C)CC1=O)N(C(=O)CCl)CC2 (configuration not stated)	none
